Source: ChEMBL document CHEMBL4024762, “Discovery of N-(3-Carbamoyl-5,5,7,7-tetramethyl-5,7-dihydro-4H-thieno[2,3-c]pyran-2-yl)-lH-pyrazole-5-carboxamide (GLPG1837), a Novel Potentiator Which Can Open Class III Mutant Cystic Fibrosis Transmembrane Conductance Regulator (CFTR) Channels to a High Extent” (J Med Chem, 2018)
pEC50: −log10 of the molar value. In brackets after ≈: the same amount, converted by molar mass. Activity calls are given as the source filed them. The calls are words filed in the database; no cut-off is given here.

Assays:
[1] = Oral bioavailability in dog at 5 mg/kg; format: ADME, organism-based, Canis lupus familiaris; settings: in vivo
In short: (§1)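 F% in rat and dog after a 5 mg/kg PO dose, referenced to the 1 mg/kg IV PK parameters.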

[2] = system: Rattus norvegicus; assay: Unbound clearance in rat at 1 mg/kg, iv; format: ADME, organism-based; settings: in vivo
In short: (§2)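 IV PK in rat and dog at 1 mg/kg. Cl, Cl,unb (L/h/kg), Vd (L/kg) and T1/2 (h) were derived from plasma levels.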

[3] = Cmax in rat at 300 mg/kg, po; format: ADME, organism-based; parameters: dose 300 mg/kg, route oral; settings: in vivo
[4] = Thermodynamic solubility of the compound at pH 3; format: physicochemical; settings: buffer, read-out: Therm_solubility
[5] = Half life in rat at 1 mg/kg, iv; format: ADME, organism-based; settings: in vivo; in short: as §2
[6] = biological target: Cytochrome P450 2C19 (Homo sapiens, UniProt P33261); assay: Inhibition of CYP2C19 (unknown origin); format: ADME
[7] = biological target: Cytochrome P450 2D6 (Homo sapiens, UniProt P10635); assay: Inhibition of CYP2D6 (unknown origin); format: ADME
[8] = biological target: Cytochrome P450 2C9 (Homo sapiens, UniProt P11712); assay: Inhibition of CYP2C9 (unknown origin); format: ADME
[9] = system: Cystic fibrosis transmembrane conductance regulator (Homo sapiens), P13569 [F508del]; assay: (§3) Potentiation of CFTR F508del mutant (unknown origin) expressed in human CFBE41o cells incubated for 10 mins in presence of forskolin measured for 7 secs by YFP halide assay; format: cell-based; parameters: concentration or dose not given beside the values
Chain of Cystic fibrosis transmembrane conductance regulator (Homo sapiens), P13569 [F508del] (P13569 as listed by the source): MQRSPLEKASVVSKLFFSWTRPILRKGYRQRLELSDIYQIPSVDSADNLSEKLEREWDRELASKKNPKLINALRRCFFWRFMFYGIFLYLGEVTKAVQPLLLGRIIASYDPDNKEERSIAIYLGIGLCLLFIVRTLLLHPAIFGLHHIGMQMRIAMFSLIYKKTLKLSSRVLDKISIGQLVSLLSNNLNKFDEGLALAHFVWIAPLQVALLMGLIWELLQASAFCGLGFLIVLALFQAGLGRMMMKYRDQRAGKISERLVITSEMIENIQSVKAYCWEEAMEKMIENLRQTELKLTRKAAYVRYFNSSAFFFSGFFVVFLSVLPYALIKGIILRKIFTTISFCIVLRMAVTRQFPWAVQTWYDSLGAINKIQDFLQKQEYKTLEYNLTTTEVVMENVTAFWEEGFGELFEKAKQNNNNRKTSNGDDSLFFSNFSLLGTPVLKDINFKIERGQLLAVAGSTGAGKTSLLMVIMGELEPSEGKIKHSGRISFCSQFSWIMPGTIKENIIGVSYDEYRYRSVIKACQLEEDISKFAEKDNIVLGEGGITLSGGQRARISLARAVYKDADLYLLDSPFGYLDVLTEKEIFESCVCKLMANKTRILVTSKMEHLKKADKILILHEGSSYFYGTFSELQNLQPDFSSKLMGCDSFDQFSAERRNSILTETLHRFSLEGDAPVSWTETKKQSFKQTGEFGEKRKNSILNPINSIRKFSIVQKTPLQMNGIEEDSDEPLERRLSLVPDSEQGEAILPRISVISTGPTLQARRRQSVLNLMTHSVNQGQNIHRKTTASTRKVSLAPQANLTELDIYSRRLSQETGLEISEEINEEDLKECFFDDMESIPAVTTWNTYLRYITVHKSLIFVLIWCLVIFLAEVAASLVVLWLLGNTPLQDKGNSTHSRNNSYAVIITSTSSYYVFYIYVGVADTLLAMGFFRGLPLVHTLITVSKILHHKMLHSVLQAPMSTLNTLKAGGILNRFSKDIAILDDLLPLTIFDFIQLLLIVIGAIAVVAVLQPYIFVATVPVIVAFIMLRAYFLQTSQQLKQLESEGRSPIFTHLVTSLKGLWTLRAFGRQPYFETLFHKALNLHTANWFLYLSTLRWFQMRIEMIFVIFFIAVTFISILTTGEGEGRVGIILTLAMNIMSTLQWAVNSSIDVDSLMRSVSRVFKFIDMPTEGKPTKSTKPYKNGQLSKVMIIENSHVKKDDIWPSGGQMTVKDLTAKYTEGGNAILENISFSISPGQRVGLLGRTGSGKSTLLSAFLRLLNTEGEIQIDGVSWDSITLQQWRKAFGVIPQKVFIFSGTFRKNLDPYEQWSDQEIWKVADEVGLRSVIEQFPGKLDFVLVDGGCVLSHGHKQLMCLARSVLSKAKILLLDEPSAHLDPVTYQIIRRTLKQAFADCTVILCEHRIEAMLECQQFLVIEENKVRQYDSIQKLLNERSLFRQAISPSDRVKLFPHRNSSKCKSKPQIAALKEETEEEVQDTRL
In short: (§4)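 CFBE41o- cells (CF bronchial line) transduced by adenovirus with F508del CFTR and YFP (H148Q/I152L/F47L). Cells held 24 h at 27°C, then treated 10 min at room temperature with 10 µM forskolin plus potentiator. YFP fluorescence read for 7 s across addition of NaI buffer (137 mM NaI). Activity = 1-(F/F0).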

[10] = biological target: Cystic fibrosis transmembrane conductance regulator (Homo sapiens, UniProt P13569, F508DEL); assay: as §3; format: cell-based; in short: as §4
[11] = biological target: T1, Cytochrome P450 1A2 (Homo sapiens, UniProt P05177); assay: Inhibition of CYP1A2 (unknown origin); format: ADME
T1 sequence (P05177 whole entry): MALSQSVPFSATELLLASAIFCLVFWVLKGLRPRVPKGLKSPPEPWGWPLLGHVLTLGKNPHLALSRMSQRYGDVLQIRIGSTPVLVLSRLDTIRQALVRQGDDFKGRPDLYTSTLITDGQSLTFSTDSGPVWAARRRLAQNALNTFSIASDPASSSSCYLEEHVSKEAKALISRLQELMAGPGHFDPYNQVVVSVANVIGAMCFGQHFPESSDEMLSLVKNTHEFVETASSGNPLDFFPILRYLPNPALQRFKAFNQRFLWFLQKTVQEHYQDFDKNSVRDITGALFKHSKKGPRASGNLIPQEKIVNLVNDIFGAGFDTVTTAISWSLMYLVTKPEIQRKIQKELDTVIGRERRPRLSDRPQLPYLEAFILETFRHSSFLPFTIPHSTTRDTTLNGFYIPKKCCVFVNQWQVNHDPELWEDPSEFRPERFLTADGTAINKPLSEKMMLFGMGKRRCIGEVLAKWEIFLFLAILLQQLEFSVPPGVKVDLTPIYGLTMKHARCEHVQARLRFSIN

[12] = Unbound intrinsic clearance in rat microsomes; format: ADME, Microsome
In short: (§5)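 Intrinsic clearance in liver microsomes or hepatocytes, corrected for non-specific binding using fraction unbound in microsomes (Fu,mic) or in hepatocyte incubations (Fu,inc).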

[13] = system: Cystic fibrosis transmembrane conductance regulator (Homo sapiens), P13569 [R117H]; assay: Potentiation of CFTR R117H mutant (unknown origin) expressed in HEK293 cells incubated for 10 mins in presence of forskolin measured for 2 mins by YFP halide assay relative to ivacaftor; format: cell-based
[14] = system: Cystic fibrosis transmembrane conductance regulator (Homo sapiens), P13569 [G178R]; assay: Potentiation of CFTR G178R mutant (unknown origin) expressed in HEK293 cells incubated for 10 mins in presence of forskolin measured for 2 mins by YFP halide assay relative to ivacaftor; format: cell-based
[15] = Oral bioavailability in rat at 5 mg/kg; format: ADME, organism-based; settings: in vivo; in short: as §1
[16] = system: Homo sapiens; assay: Toxicity in human up to 800 mg, bid administered for 14 days; settings: 336 h
[17] = Volume of distribution in dog at 1 mg/kg, iv; format: ADME, organism-based, Canis lupus familiaris; settings: in vivo; in short: as §2
[18] = system: Cystic fibrosis transmembrane conductance regulator (Homo sapiens), P13569 [F508del]; assay: Potentiation of CFTR F508del mutant in primary HBE cells assessed as increase in channel conductivity measured every 2 mins for 20 mins by TECC assay; format: cell-based
In short: (§6)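 TECC on primary epithelia bathed both sides in NaCl Ringer, pH 7.4, at 37°C. Apical amiloride 100 µM; forskolin 10 µM apical and basolateral. One compound concentration per transwell. EC50 derived from the increase in Ieq. Duplicate or triplicate, mean ± SEM; 10 µM CFTRinh-172 used for specificity.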

[19] = biological target: T2, Cystic fibrosis transmembrane conductance regulator (Homo sapiens, UniProt P13569, G551D); assay: Potentiation of CFTR G551D mutant in primary HBE cells assessed as increase in channel conductivity measured every 2 mins for 20 mins by TECC assay; format: cell-based; in short: as §6
T2 sequence (P13569 whole entry G551D): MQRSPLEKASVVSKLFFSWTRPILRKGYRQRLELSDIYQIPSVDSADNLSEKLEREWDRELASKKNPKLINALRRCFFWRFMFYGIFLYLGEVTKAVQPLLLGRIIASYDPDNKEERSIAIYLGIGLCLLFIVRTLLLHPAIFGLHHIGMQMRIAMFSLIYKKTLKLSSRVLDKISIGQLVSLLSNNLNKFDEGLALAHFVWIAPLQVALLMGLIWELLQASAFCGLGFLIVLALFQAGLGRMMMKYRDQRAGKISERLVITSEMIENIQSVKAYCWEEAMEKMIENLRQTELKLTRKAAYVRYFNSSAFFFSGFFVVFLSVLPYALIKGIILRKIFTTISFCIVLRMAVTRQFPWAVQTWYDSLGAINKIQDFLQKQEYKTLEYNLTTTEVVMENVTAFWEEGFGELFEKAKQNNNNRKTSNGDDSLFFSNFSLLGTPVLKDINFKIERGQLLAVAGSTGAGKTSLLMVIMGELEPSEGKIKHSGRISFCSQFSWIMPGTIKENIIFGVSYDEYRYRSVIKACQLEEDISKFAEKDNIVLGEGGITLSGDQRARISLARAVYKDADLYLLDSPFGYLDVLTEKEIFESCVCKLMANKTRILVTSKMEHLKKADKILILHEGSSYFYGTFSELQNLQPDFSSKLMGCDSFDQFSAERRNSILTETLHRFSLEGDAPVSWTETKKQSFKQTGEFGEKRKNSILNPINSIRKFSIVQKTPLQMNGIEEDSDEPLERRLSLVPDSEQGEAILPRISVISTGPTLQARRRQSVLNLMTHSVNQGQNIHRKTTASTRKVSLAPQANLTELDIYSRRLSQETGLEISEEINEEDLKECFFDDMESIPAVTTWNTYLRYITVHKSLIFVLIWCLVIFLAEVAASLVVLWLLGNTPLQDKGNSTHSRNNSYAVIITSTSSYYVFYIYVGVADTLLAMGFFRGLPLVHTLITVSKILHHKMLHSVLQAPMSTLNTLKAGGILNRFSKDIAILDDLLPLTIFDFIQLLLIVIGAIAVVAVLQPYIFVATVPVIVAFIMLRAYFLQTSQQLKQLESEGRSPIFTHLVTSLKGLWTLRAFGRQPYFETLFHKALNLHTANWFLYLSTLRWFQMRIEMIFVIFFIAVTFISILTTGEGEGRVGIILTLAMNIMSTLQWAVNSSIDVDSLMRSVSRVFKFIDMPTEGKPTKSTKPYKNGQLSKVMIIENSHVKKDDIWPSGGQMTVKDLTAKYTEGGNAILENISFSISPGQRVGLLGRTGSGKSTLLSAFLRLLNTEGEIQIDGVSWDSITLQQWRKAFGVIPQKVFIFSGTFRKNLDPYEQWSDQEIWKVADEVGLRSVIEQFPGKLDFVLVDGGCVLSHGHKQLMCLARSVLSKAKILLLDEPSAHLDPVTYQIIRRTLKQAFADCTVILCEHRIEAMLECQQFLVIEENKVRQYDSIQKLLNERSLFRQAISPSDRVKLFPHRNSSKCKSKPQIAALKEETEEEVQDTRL

[20] = system: Cystic fibrosis transmembrane conductance regulator (Homo sapiens), P13569 [S549N]; assay: Potentiation of CFTR S549N mutant (unknown origin) expressed in HEK293 cells incubated for 10 mins in presence of forskolin measured for 2 mins by YFP halide assay relative to ivacaftor; format: cell-based
[21] = Unbound intrinsic clearance in human microsomes; format: ADME, Microsome
[22] = biological target: Cytochrome P450 3A4 (Homo sapiens, UniProt P08684); assay: Inhibition of CYP3A4 (unknown origin); format: ADME
Chain of Cytochrome P450 3A4 (P08684 whole entry): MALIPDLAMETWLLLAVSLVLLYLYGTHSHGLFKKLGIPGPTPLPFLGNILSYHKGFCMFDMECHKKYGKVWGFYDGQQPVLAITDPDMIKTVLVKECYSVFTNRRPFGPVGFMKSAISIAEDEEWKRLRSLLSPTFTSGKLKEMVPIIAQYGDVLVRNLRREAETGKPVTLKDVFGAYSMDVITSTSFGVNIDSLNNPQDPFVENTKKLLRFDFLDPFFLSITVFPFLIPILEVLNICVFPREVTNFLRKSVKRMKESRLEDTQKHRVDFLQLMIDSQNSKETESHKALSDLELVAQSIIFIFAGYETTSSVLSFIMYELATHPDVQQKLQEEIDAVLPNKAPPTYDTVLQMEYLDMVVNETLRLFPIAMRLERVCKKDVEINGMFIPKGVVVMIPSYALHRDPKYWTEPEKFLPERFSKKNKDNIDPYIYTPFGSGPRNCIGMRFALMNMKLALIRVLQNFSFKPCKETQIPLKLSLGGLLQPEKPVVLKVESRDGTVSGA

[23] = AUC in rat at 300 mg/kg, po; format: ADME, organism-based; settings: in vivo
[24] = biological target: Voltage-gated inwardly rectifying potassium channel KCNH2 (Homo sapiens, UniProt Q12809); assay: Inhibition of human ERG by manual patch clamp method
[25] = Unbound intrinsic clearance in rat hepatocytes; format: ADME, cell-based, Hepatocyte; in short: as §5
[26] = Efflux ratio of permeability in MDCK cells; format: ADME, cell-based, Canis lupus familiaris; settings: dog
[27] = Volume of distribution in rat at 1 mg/kg, iv; format: ADME, organism-based; settings: in vivo; in short: as §2
[28] = Clearance in dog at 1 mg/kg, iv; format: ADME, organism-based, Canis lupus familiaris; settings: in vivo; in short: as §2
[29] = AUC in rat at 5 mg/kg, po; format: ADME, organism-based; settings: in vivo
[30] = Clearance in rat at 1 mg/kg, iv; format: ADME, organism-based; settings: in vivo; in short: as §2
[31] = system: Homo sapiens; assay: Toxicity in human up to 2000 mg administered as single dose
[32] = biological target: T2, Cystic fibrosis transmembrane conductance regulator; assay: (§7) Potentiation of CFTR G551D mutant (unknown origin) expressed in HEK293 cells incubated for 10 mins in presence of forskolin measured for 2 mins by YFP halide assay; format: cell-based
In short: (§8)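 HEK293 cells transfected with the mutant CFTR (G551D, G178R, S549N or R117H) and YFP (H148Q/I152L/F47L), seeded directly after transfection, then 24 h at 37°C. Treated 10 min at room temperature with 10 µM forskolin plus potentiator. Fluorescence read for 2 min across addition of NaI buffer (375 mM NaI). Activity = 1-(F/F0).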

[33] = system: Cystic fibrosis transmembrane conductance regulator (Homo sapiens), P13569 [G551D]; assay: as §7; format: cell-based; parameters: concentration or dose not given beside the values; in short: as §8
Chain of Cystic fibrosis transmembrane conductance regulator (Homo sapiens), P13569 [G551D] (P13569 whole entry G551D): as the sequence (P13569 whole entry G551D) above

[34] = Half life in dog at 1 mg/kg, iv; format: ADME, organism-based, Canis lupus familiaris; settings: in vivo; in short: as §2
[35] = Thermodynamic solubility of the compound at pH 7.4; format: physicochemical; settings: buffer, read-out: Therm_solubility
[36] = Cmax in rat at 5 mg/kg, po; format: ADME, organism-based; parameters: dose 5 mg/kg, route oral; settings: in vivo
[37] = system: Canis familiaris; assay: Unbound clearance in dog at 1 mg/kg, iv; format: ADME, organism-based, Canis lupus familiaris; settings: in vivo; in short: as §2
[38] = Unbound intrinsic clearance in human hepatocytes; format: ADME, cell-based, Hepatocyte
[39] = Permeability across apical to basolateral side in MDCK cells; format: ADME, cell-based, Canis lupus familiaris; settings: dog, read-out: permeability
[40] = system: Cystic fibrosis transmembrane conductance regulator (Homo sapiens), P13569 [G551D]; assay: Potentiation of CFTR G551D mutant in primary HBE cells assessed as increase in channel conductivity measured every 2 mins for 20 mins by TECC assay relative to ivacaftor; format: cell-based

Compound `CC1(C)Cc2c(sc(NC(=O)c3ccn[nH]3)c2C(N)=O)C(C)(C)O1` has a bioavailability [1] greater than 100%, a CL free [2] of 400 mL/min/kg and a Cmax [3] of 4670 ng/mL. It also gave a solubility thermodynamic [4] of 11 µM (≈ 3.83 µg/mL), a half-life [5] of 1.84 h and a pEC50 [6] of less than 4.00. For the same compound, the pEC50 [7] was less than 4.00, the pEC50 [8] was less than 4.00 and the Activity [9] was 105%. For the same compound, the pEC50 [10] was 8.52, the pEC50 [11] was less than 4.00 and the CL free [12] was 28.3 mL/min/kg. It also gave an Efficacy [13] of 119%, an Efficacy [14] of 158% and a bioavailability [15] of 67%. For the same compound, the Activity [16] was “Non-Toxic”, the Vd [17] was 1.4 L/kg and the Activity [18] was “Active”. It also gave a pEC50 [19] of 6.74, an Efficacy [20] of 143% and a CL free [21] of 18.3 mL/min/kg. For the same compound, the pEC50 [22] was less than 4.00, the AUC [23] was 68200 ng·h/mL and the pEC50 [24] was less than 4.48. It also gave a CL free [25] of 95 mL/min/kg, an efflux ratio [26] of 2.6 and a Vd [27] of 4.8 L/kg. For the same compound, the clearance [28] was 5.33 mL/min/kg, the AUC [29] was 1540 ng·h/mL and the clearance [30] was 32 mL/min/kg. The Activity [31] was “Non-Toxic”, the pEC50 [32] was 6.47 and the Activity [33] was 103%. The half-life [34] was 3 h, the solubility thermodynamic [35] was 8.6 µM (≈ 3 µg/mL) and the Cmax [36] was 331 ng/mL. It also gave a CL free [37] of 107 mL/min/kg, a CL free [38] of 30 mL/min/kg and a Papp A→B [39] of 11 ×10⁻⁶ cm/s. It also gave an Activity [40] of 200%.
